Tests used:
Rattus norvegicus [1] = species on record: Rattus norvegicus; assay: Potency required for stimulation of [35S]GTP gamma-S binding to rat spleen was determined; format: functional, organism-based
Rattus norvegicus [2] = species on record: Rattus norvegicus; assay: G protein activation was measured by stimulation of [35S]GTP gamma-S binding to rat adipocyte membranes; format: functional
Rattus norvegicus [3] = species on record: Rattus norvegicus; assay: Relative intrinsic activity in stimulation of [35S]GTP gamma-S binding to rat adipocyte was determined; format: functional
Summary of the method: (§1)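 Relative intrinsic activity is maximal stimulation of [35S]GTPγS binding (0.2 nM) as a percentage of the maximum given by nicotinic acid, which is set at 100%. Rat membranes (adipocyte for line 3, spleen for line 4) at 1 to 1.5 µg protein were incubated 90 min at 25 °C with 10 µM GDP and 100 mM NaCl, then filtered. Values are arithmetic mean ± SEM.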

Rattus norvegicus [4] = species on record: Rattus norvegicus; assay: Relative intrinsic activity in stimulation of [35S]GTP gamma-S binding to rat spleen was determined; format: functional; summary of the method: as §1

| Compound | EC50 (Rattus norvegicus [1]) [µM] | EC50 (Rattus norvegicus [2]) [µM] | RIA (Rattus norvegicus [3]) [%] | RIA (Rattus norvegicus [4]) [%] |
| --- | --- | --- | --- | --- |
| O=C(O)c1n[nH]c2c1CCC2 | 6.97 | 6.44 | 51.7 | 55.9 |
| O=C(O)c1cc[nH]n1 | 21.5 | 16 | 78.5 | 85.3 |
| CCCc1cc(C(=O)O)n[nH]1 | 5.09 | 6.1 | 53.5 | 69.9 |
| O=C(O)c1n[nH]c2c1CCCC2 | 64.6 | 85.1 |  | 47.2 |
| CCCCc1cc(C(=O)O)n[nH]1 | 2.26 | 4.12 | 75.7 | 80.7 |

Further lines, with some results ahead:

| EC50 (Rattus norvegicus [1]) [µM] | EC50 (Rattus norvegicus [2]) [µM] | Compound | RIA (Rattus norvegicus [3]) [%] | RIA (Rattus norvegicus [4]) [%] |
| --- | --- | --- | --- | --- |
| 21.8 | 13.7 | CC(C)c1cc(C(=O)O)n[nH]1 | 49.2 | 67.7 |
| 86.9 | 70.7 | O=C(O)c1cc(Cc2ccccc2)n[nH]1 | 52.4 | 50.3 |
|  | 46.6 | O=C(O)c1cc(Cc2cccc(Cl)c2)n[nH]1 | 39.4 |  |
| 0.74 | 1.7 | O=C(O)c1cccnc1 [NIACIN] | 100 | 100 |

Reference: ChEMBL document CHEMBL1145993, “Pyrazole derivatives as partial agonists for the nicotinic acid receptor” (J Med Chem, 2003)
